Shown are actives, neighbours in structure and some others; about 4.8% of the full set was active somewhere.
GPR7 antag – human neuropeptides B/W receptor 1 antagonism. P48145. GPR7-expressing cells, fluorescence antagonist assay. inhibition, % at 4.4 µM. actives 1.1% (n = 290,000). AID 1861; in the data active = inhibition above about 16%, passing the limit was not always enough;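 also: cells stimulated with the agonist NPW; 0% = agonist with vehicle and 100% = vehicle without agonist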
Target sequence (P48145 whole entry, looked up): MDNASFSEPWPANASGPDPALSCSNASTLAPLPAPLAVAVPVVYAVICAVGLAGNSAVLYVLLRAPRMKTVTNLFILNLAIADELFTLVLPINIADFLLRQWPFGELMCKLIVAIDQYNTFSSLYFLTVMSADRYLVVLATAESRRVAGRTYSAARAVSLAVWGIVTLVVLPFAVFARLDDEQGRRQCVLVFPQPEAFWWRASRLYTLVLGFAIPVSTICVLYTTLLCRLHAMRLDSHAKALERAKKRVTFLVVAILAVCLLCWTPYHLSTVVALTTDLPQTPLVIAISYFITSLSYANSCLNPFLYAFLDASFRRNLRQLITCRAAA
697 NFkB inh – lowers PMA/ionomycin-induced NF-kB signal in 697 B cells; 697 B-cell NF-kB luciferase reporter, 16 h; inhibition, % at 4 µM; actives 0.33% (n = 330,000); in the data active = inhibition above about 35%
HSF1 inh – HSF1 inhibition; NIH3T3-HGL HSE-luciferase, MG132-induced, luminescence 8 h; active compounds read low; activity change, negative = inhibition, % at 7.5 µM (by protocol); actives 0.77% (n = 300,000); AID 2098;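 active = more than half of replicate wells show activity change below -50%, luminescence cut by over half; inconclusive = some wells, but at most half, below -50%; inactive = no replicate well below -50%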;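 also: luciferase reports HSF-1 transcriptional activity via heat shock element; 0% = median of DMSO wells and -100% = zero luminescence signal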
T cruzi inh – T. cruzi replication inhibition; T. cruzi beta-gal in NIH3T3, luminescence, 90 h; inhibition, % (concentration not given with the values); actives 1.4% (n = 300,000); AID 1885;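 active = mean inhibition across valid replicates above about 55%, limit read from the data; inconclusive = mean below that limit but half or more replicates reach it; inactive = mean below it, under half of replicates reach it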;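 also: signal also drops with host cell toxicity which is not excluded here; 0% = plate median of DMSO wells and 100% = zero luminescence signal; higher percent means less beta-gal luminescence so fewer parasites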
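Read-out: Parasite load inhibition, % | Test system: Mouse NIH/3T3 fibroblasts infected with β-gal-expressing T. cruzi Tulahuen C4 | Amount: 5,000 cells/well | Medium: DMEM, 2% fetal bovine serum | Signal: GalScreen β-gal luminescence, detergent lysis, 60 min | Timing: 3 h attach, ≥90 h co-culture | Also added: Tulahuen C4 trypomastigotes, 5000/well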
HSF-1 act – increases HSF-1 driven luciferase reporter signal; actives 1.7% (n = 300,000); activation, % at 9 µM; NIH3T3-HGL HSF-1 luciferase reporter, MG132, 8 h; 100% = twice DMSO control signal;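 active = mean replicate activation of at least 50% with a set share of replicates each reaching 50%; inconclusive = only one of those two conditions met; inactive = mean below 50% and too few replicates reaching it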;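 also: 0% = median of the neutral control wells and 100% = twice that signal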
Jurkat NFkB inh – inhibitors of the PMA/ionomycin-induced NF-kB reporter in Jurkat cells; inhibition, % at 4 µM; PMA/ionomycin-induced NF-kB luciferase reporter, luminescence; actives 0.53% (n = 330,000); in the data active = inhibition above about 50%
GPR7 antag cf – human GPR7 antagonism, confirmation assay | shares compounds with GPR7 antag | GPR7-expressing cells, calcium fluorescence antagonist mode | inhibition, % at 4.4 µM | actives 52% (n = 2,400); in the data active = inhibition above about 24%;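 also: stimulated with the GPR7 agonist NPW; 0% = agonist plus vehicle and 100% = vehicle alone without agonist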
MCHR1 antag – antagonizes human MCHR1, a GPR7 antagonist counter-screen. MCHR1-expressing cells, fluorescence antagonist assay. inhibition, % at 4.4 µM. AID 2148. shares compounds with GPR7 antag. actives 62% (n = 2,400); in the data active = inhibition above about 22%;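 also: 0% = vehicle with agonist and 100% = vehicle without agonist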
Starred values were filed as active, the others as inactive; ? = inconclusive; / = not tested or not shown; ! = not active in a repeat.

SMILES	GPR7 antag	697 NFkB inh	HSF1 inh	T cruzi inh	HSF-1 act	Jurkat NFkB inh	GPR7 antag cf	MCHR1 antag
COc1cccc(CN(C)C(=O)c2cc(COc3c(F)cccc3F)on2)c1	3.5	21.7	4.6	17.1	?	0.0	/	/
CCOc1ccccc1N1CCN(c2ncnc3scc(-c4ccc(OC)cc4)c23)CC1	54.3*	-57.3	4.3	60.7*	30.7	16.4	16.8	54.1*
O=C(NC(=S)N1CCN(c2ccc(O)cc2)CC1)c1cccs1	6.0	-1.4	-2.3	-27.8	-0.4	9.6	/	/
Cc1ccccc1OCC(O)Cn1c(=N)n(CCN2CCOCC2)c2ccccc21 (stereo not given)	32.7*!	-8.7	-7.1	-11.6	8.9	10.0	21.3	26.2*
Cn1c(-c2cccs2)nc2ccccc21	9.5	-50.1	11.9	-10.9	38.7	-45.6	/	/
CC(C)NC(=O)c1ccc2c(c1)N(CC(=O)Nc1ccccc1F)C(=O)C(C)(C)O2	-4.3	20.3	3.4	1.5	22.6	6.3	/	/
CCOC(=O)[C@@H]1[C@H]2COc3cc(OC)ccc3[C@@H]2N2C(=O)N(c3ccc(F)cc3)C(=O)[C@]12C	-7.5	-12.0	-1.1	-13.6	4.3	4.1	/	/
COc1ccc(C(=O)/C=C/N(C)C)cc1	26.9*	6.6	2.0	-4.1	40.3	-1.8	-3.3	-4.5
O=C(CSc1nnc(-c2ccccc2F)n1C1CCCCC1)Nc1cc(C(=O)O)ccc1Cl	/	2.1	/	/	/	-9.1	/	/
NC(=O)N/N=C/c1coc2ccc(O)cc2c1=O	21.4*	4.8	-6.7	15.6	-5.6	-2.2	4.7	4.3
CN(C)S(=O)(=O)N1CCC(Oc2ccc(C(=O)NC3Cc4ccccc4C3)cc2)CC1	50.9*	-26.2	11.6	-10.4	9.9	34.3	65.8*	74.6*
CCOC(=O)C1CCCN(Cc2cccc(Cl)c2)C1 (stereo not given)	-14.2	1.4	4.9	37.3	40.2	14.8	/	/
CCc1cc(C(=O)Nc2cc(Cl)ccc2N2CCN(C)CC2)sc1C	/	15.7	-0.9	20.8	-8.7	16.4	/	/
COc1ccccc1N1CCN(C(=O)COc2ccc(Cl)cc2Br)CC1	28.4*	2.7	5.9	18.1	6.8	48.0	47.7*	46.9*
Cc1cc(C(=O)OCC(=O)NC2(C#N)CCCCC2)c(C)o1	/	21.4	/	/	/	5.1	/	/
CN(C)Cc1ccc(CNC(=O)COc2ccc3ccccc3c2)cc1	-2.2	-10.1	4.9	26.3	7.4	-12.8	/	/
CCN1CCc2c(OCc3ccc(C(=O)OC)o3)cccc2C1=O	-14.4	9.0	4.3	-5.1	-15.1	6.3	/	/
Cc1cccc(C(=O)NC(=S)NNC(=O)c2ccc(Cl)cc2)c1	32.0*	/	12.1	21.4	22.1	/	57.6*	50.5*
O=c1ccc2cc(S(=O)(=O)Nc3ccc(Br)cc3)ccc2o1	24.1*	-13.8	6.5	-6.0	16.7	-10.3	14.1	21.5*
Cc1cccc(NC(=O)c2sc3nc(-c4ccccc4)cn3c2C)n1	-10.0	-1.0	-13.8	-17.5	-7.9	-4.3	/	/
Cc1nc(C(=O)Nc2ccccc2)sc1C1(C)CC(c2cccnc2)=NO1 (stereo not given)	/	-28.7	11.2	-13.7	13.4	-60.2	/	/
CC(C)COCC(CN(Cc1ccccc1)c1ccccc1)N1CCCC1 (stereo not given)	46.2*	-3.2	5.6	2.2	33.1	17.0	48.2*	31.3*
CC(C)C(c1nnnn1Cc1cccs1)N1CCN(C2CCCC2)CC1 (stereo not given)	33.6*	-16.3	-4.4	-7.0	-25.6	-25.0	17.4	14.3
Cc1oc(-c2ccccc2)nc1CS(=O)CC(=O)NC1CCCC1 (stereo not given)	-1.4	-3.4	11.1	-14.6	8.0	-0.4	/	/
O=C1NC(Cc2ccccc2)c2nc3ccc(F)cc3c(=O)n2-c2cc(Cl)ccc21 (stereo not given)	/	-8.8	/	/	/	7.6	/	/
SMILES	GPR7 antag	697 NFkB inh	HSF1 inh	T cruzi inh	HSF-1 act	Jurkat NFkB inh	GPR7 antag cf	MCHR1 antag
O=C(Oc1cccc(NC(=O)c2ccccc2Cl)c1)c1ccc([N+](=O)[O-])cc1	34.7*	-15.6	3.6	1.4	3.5	-38.8	43.3*	55.6*
COc1cccc(NC(=O)COC(=O)c2c3c(nc4ccccc24)CCC(C)C3)c1 (stereo not given)	39.4*	18.1	-6.3	72.7*	-6.2	26.4	26.5*	63.2*
O=[N+]([O-])c1ccc(C2CC(c3ccccc3)=Nc3ccccc3S2)cc1 (stereo not given)	18.1	-14.7	24.3	7.3	40.4	-25.6	-1.0	73.7*
COc1cccc(-n2ccnc2SCC(=O)Nc2cc(OC)ccc2OC)c1	38.3*	-12.6	3.9	-13.3	6.4	-1.8	19.5	37.7*
CN(C)CCCN(C(=O)/C=C/c1cccs1)c1nc2ccc(F)cc2s1	29.4*	11.5	/	42.5	/	-8.8	44.7*	28.4*
O=C(CC1C(=O)NCCN1Cc1ccccc1C(F)(F)F)NC1CCC1 (stereo not given)	-5.1	-32.0	-4.1	0.8	6.0	1.0	/	/
CCSc1nsc(NC(=O)Nc2cccc(OC)c2)n1	28.3*	-7.7	-2.7	0.7	-11.4	-13.9	36.9*	61.5*
O=C(c1cccnc1)N1CCN(C/C=C/c2ccccc2)CC1	-16.6	4.6	-4.2	0.0	9.0	-2.1	/	/
Cc1cc(C)c(C(=O)COC(=O)c2nn(C)c(=O)c3ccccc23)cc1C	/	2.1	/	/	/	12.2	/	/
CN1CCN(/N=C/c2ccc(-c3ccccc3)cc2)CC1	-1.9	-74.1	12.7	40.8	31.9	-90.0	/	/
COc1ccc(Cl)cc1NC(=O)CNc1ccccc1CN(C)C1CCCCC1	26.5*	-41.6	-4.8	6.8	0.3	-2.1	35.0*	46.9*
CC(C)Oc1ccc(C(=O)NC2CCCCC2)cc1	7.5	-80.8	17.7	-1.4	?	-80.5	/	/
COC(=O)Nc1[nH]ncc1[N+](=O)[O-]	9.5	-3.3	-11.9	-6.4	-4.7	-0.8	/	/
COc1ccc2[nH]c3c(=O)n(CCCC(=O)NC4CCCCC4C)c(=S)[nH]c3c2c1 (stereo not given)	22.0*	-14.2	13.8	16.6	28.8	15.0	-4.2	-2.2
CCOc1ccc(NC(=O)CCn2c(=S)oc3ccccc32)cc1	35.0*	4.4	1.7	0.4	17.1	-15.0	10.3	6.1
